The source made the active and inactive calls. The calls are words filed in the database; no cut-off is given here.
Tests used:
[1] = test system: Ebola virus - Zaire (1995); assay: Binding affinity to recombinant Ebola virus Zaire Mayinga-76 Envelope glycoprotein assessed as change in melting temperature up to 500 uM by SYPRO-dye based thermal shift assay
Ebolavirus = assay: Antiviral activity against HIV-1-derived Ebolavirus pseudoparticle infected in human TZM-bl cells after 48 hrs by beta-gal based reporter assay; format: functional, organism-based; conditions: Orthoebolavirus
Summary of the method: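 TZM-bl cells were plated at 2 × 10^4 per well 24 h ahead and chilled on ice. EBOVpp (1 in 10 dilution) was spinoculated at 2100g for 30 min at 4 °C, then removed with a PBS wash. Compound (100–0.125 μM) was added in DMEM/5% FBS for 48 h at 37 °C. Cells were fixed in 2% PFA, X-gal stained and imaged for infected/total cells. Triplicate runs; sigmoidal fit for IC50.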

SMILES	Activity [1]	IC50 (Ebolavirus) [µM]	IC80 (Ebolavirus) [µM]
Cc1[nH]nc(-c2ccc(OCCN3CCC(C(N)=O)CC3)cc2O)c1-c1ccc(Cl)cc1	Active	0.05	0.39
N#Cc1cc(N)ccc1Sc1cccc(C(F)(F)F)c1	inactive		
COc1ccc(CC(=O)c2c(C)cc(O)cc2O)cc1	inactive		
O=C(/C=C/c1cc(Br)cc2c1OCOC2)c1cc(F)ccc1O	inactive		
NC(=O)C1CCN(CCOc2ccc(-c3n[nH]cc3-c3ccccc3)c(O)c2)CC1	Active	3.1	50
O=C(/C=C/C1=Cc2ccccc2OC1)c1ccc(O)cc1	inactive		
CN(C)CCOc1ccc(/C(=C(/CCCl)c2ccccc2)c2ccccc2)cc1 [TOREMIFENE]		0.09	3
Nc1ccc(SSc2ccc(N)cc2)cc1	inactive		
